Measured values as given in ChEMBL document CHEMBL4689842, “EUbOPEN Chemogenomics Library wave 1” (2021).
Where “and” joins values, the source holds several entries; their conditions need not be identical. Identical values can stand only once.

Tests used:
Assay type in all cases: toxicity, cell-based
Fibroblast [1] = test: Incucyte cell viability with human fibroblast; conditions: 10 µM, compound concentration 10 uM; further: filed as whole numbers so only -1 and 0 and 1 occur
HEK-293T [2] = test: Incucyte cell viability with HEK293T; conditions: human, 10 µM, compound concentration 10 uM; further: filed as whole numbers so only -1 and 0 and 1 occur
Fibroblast [3] = test: Multiplex assay against human fibroblast; conditions: 1 µM, compound concentration 1 uM
How it was run: (§1)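 Hoechst33342, BioTracker Green Microtubule Cytoskeleton Dye, MitoTracker Red and Annexin V Alexa Fluor 680 were added to live cells at seeding, and imaging on a CQ1 microscope at 37°C and 5% CO2 followed compound addition. Gating by CellPathfinder machine learning separated cells into Hoechst high-intensity objects or normal cells, then normal cells into healthy, pyknosed or fragmented nuclei, then pyknosed cells into mitotic or apoptotic. Per cents of healthy-nucleus cells are reported for the tubulin, mitochondrial-mass and membrane-permeability phenotypes.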

U2OS [4] = test: Multiplex assay against U2OS; conditions: human, 1 µM, compound concentration 1 uM; how it was run: as §1
U2OS [5] = test: Incucyte cell viability with U2OS; conditions: human, 10 µM, compound concentration 10 uM; further: filed as whole numbers so only -1 and 0 and 1 occur
HEK-293T [6] = test: Multiplex assay against HEK293T; conditions: human, 1 µM, compound concentration 1 uM; how it was run: as §1;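 on Population Tubulin-Different-Phenotype (%): share of the cells with healthy nuclei that show this phenotype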
[7] = 0 h, replicate number 1, timepoint 0 hours
[8] = 6 h, replicate number 1, timepoint 6 hours
[9] = 12 h, replicate number 1, timepoint 12 hours
[10] = 18 h, replicate number 1, timepoint 18 hours
[11] = 24 h, replicate number 1, timepoint 24 hours
[12] = 0 h, replicate number 2, timepoint 0 hours

SMILES: CNC(=O)Nc1ccc2c(c1)CC[C@@]21OC(=O)N(CC(=O)N(Cc2ccc(F)cc2)[C@@H](C)C(F)(F)F)C1=O [A-485]
- Growth Rate (Fibroblast [1]; [7]): 0
- Growth Rate (Fibroblast [1]; [8]): 0
- Growth Rate (Fibroblast [1]; [9]): 0
- Growth Rate (Fibroblast [1]; 12 h, replicate number 2, timepoint 12 hours): 1
- Growth Rate (Fibroblast [1]; [10]): 0
- Growth Rate (Fibroblast [1]; [11]): 1
- Growth Rate (Fibroblast [1]; 24 h, replicate number 2, timepoint 24 hours): 0
- Growth Rate (HEK-293T [2]; [7]): 0
- Growth Rate (HEK-293T [2]; [12]): 1
- Growth Rate (HEK-293T [2]; [8]): 0
- Growth Rate (HEK-293T [2]; [9]): 0
- Growth Rate (HEK-293T [2]; [10]): 0
- Growth Rate (HEK-293T [2]; [11]): 0
- Population Apoptotic (%) (Fibroblast [3]; 12 h, replicate 1): 50% and 76%
- Population Fragmented Nuclei (%) (Fibroblast [3]; 12 h, replicate 1): 17% and 24%
- Population Healthy Nuclei (%) (Fibroblast [3]; 12 h, replicate 1): 59% and 61%
- Population Hoechst High Intensity Objects (%) (Fibroblast [3]; 12 h, replicate 1): 8% and 9%
- Population Mitotic Cells (%) (Fibroblast [3]; 12 h, replicate 1): 50% and 23%
- Population Normal (%) (Fibroblast [3]; 12 h, replicate 1): 91% and 90%
- Population Pyknosed Nuclei (%) (Fibroblast [3]; 12 h, replicate 1): 23% and 13%
- Total Cell Count (Fibroblast [3]; 12 h, replicate 1): 243 and 214
- Population Fragmented Nuclei (%) (Fibroblast [3]; 12 h, replicate 2): 53% and 66%
- Population Healthy Nuclei (%) (Fibroblast [3]; 12 h, replicate 2): 39% and 24%
- Population Hoechst High Intensity Objects (%) (Fibroblast [3]; 12 h, replicate 2): 37% and 49%
- Population Membrane Permeable-Phenotype (%) (Fibroblast [3]; 12 h, replicate 2): 11% and 33%
- Population Mitochondria Different-Phenotype (%) (Fibroblast [3]; 12 h, replicate 2): 17% and 25%
- Population Normal (%) (Fibroblast [3]; 12 h, replicate 2): 62% and 50%
- Population Pyknosed Nuclei (%) (Fibroblast [3]; 12 h, replicate 2): 6% and 10%
- Population Tubulin-Different-Phenotype (%) (Fibroblast [3]; 12 h, replicate 2): 23% and 66%
- Total Cell Count (Fibroblast [3]; 12 h, replicate 2): 69 and 99
- Population Apoptotic (%) (Fibroblast [3]; 24 h, replicate 1): 73% and 48%
- Population Fragmented Nuclei (%) (Fibroblast [3]; 24 h, replicate 1): 17% and 22%
- Population Healthy Nuclei (%) (Fibroblast [3]; 24 h, replicate 1): 64% and 59%
- Population Hoechst High Intensity Objects (%) (Fibroblast [3]; 24 h, replicate 1): 9% and 11%
- Population Membrane Permeable-Phenotype (%) (Fibroblast [3]; 24 h, replicate 1): 17% and 11%
- Population Mitotic Cells (%) (Fibroblast [3]; 24 h, replicate 1): 26% and 51%
- Population Normal (%) (Fibroblast [3]; 24 h, replicate 1): 90% and 88%
- Population Pyknosed Nuclei (%) (Fibroblast [3]; 24 h, replicate 1): 17%
- Population Tubulin-Different-Phenotype (%) (Fibroblast [3]; 24 h, replicate 1): 9%
- Total Cell Count (Fibroblast [3]; 24 h, replicate 1): 251 and 207
- Population Apoptotic (%) (Fibroblast [3]; 24 h, replicate 2): 50%
- Population Fragmented Nuclei (%) (Fibroblast [3]; 24 h, replicate 2): 51% and 62%
- Population Healthy Nuclei (%) (Fibroblast [3]; 24 h, replicate 2): 37% and 29%
- Population Hoechst High Intensity Objects (%) (Fibroblast [3]; 24 h, replicate 2): 39% and 51%
- Population Mitochondria Different-Phenotype (%) (Fibroblast [3]; 24 h, replicate 2): 0% and 21%
- Population Mitotic Cells (%) (Fibroblast [3]; 24 h, replicate 2): 50%
- Population Normal (%) (Fibroblast [3]; 24 h, replicate 2): 60% and 48%
- Population Pyknosed Nuclei (%) (Fibroblast [3]; 24 h, replicate 2): 10% and 8%
- Population Tubulin-Different-Phenotype (%) (Fibroblast [3]; 24 h, replicate 2): 21% and 42%
- Total Cell Count (Fibroblast [3]; 24 h, replicate 2): 61 and 99
- Population Apoptotic (%) (U2OS [4]; 12 h, replicate 1): 30% and 62%
- Population Fragmented Nuclei (%) (U2OS [4]; 12 h, replicate 1): 2% and 8%
- Population Healthy Nuclei (%) (U2OS [4]; 12 h, replicate 1): 91% and 85%
- Population Hoechst High Intensity Objects (%) (U2OS [4]; 12 h, replicate 1): 4%
- Population Mitochondria Different-Phenotype (%) (U2OS [4]; 12 h, replicate 1): 14% and 16%
- Population Mitotic Cells (%) (U2OS [4]; 12 h, replicate 1): 70% and 37%
- Population Normal (%) (U2OS [4]; 12 h, replicate 1): 95%
- Population Pyknosed Nuclei (%) (U2OS [4]; 12 h, replicate 1): 5% and 6%
- Population Tubulin-Different-Phenotype (%) (U2OS [4]; 12 h, replicate 1): 58% and 20%
- Total Cell Count (U2OS [4]; 12 h, replicate 1): 185 and 139
- Population Apoptotic (%) (U2OS [4]; 12 h, replicate 2): 20% and 0%
- Population Fragmented Nuclei (%) (U2OS [4]; 12 h, replicate 2): 10% and 7%
- Population Healthy Nuclei (%) (U2OS [4]; 12 h, replicate 2): 76% and 88%
- Population Hoechst High Intensity Objects (%) (U2OS [4]; 12 h, replicate 2): 6% and 8%
- Population Mitochondria Different-Phenotype (%) (U2OS [4]; 12 h, replicate 2): 23% and 22%
- Population Mitotic Cells (%) (U2OS [4]; 12 h, replicate 2): 80% and 100%
- Population Normal (%) (U2OS [4]; 12 h, replicate 2): 93% and 91%
- Population Pyknosed Nuclei (%) (U2OS [4]; 12 h, replicate 2): 12% and 4%
- Total Cell Count (U2OS [4]; 12 h, replicate 2): 82 and 103
- Population Fragmented Nuclei (%) (U2OS [4]; 24 h, replicate 1): 5% and 4%
- Population Healthy Nuclei (%) (U2OS [4]; 24 h, replicate 1): 88% and 90%
- Population Hoechst High Intensity Objects (%) (U2OS [4]; 24 h, replicate 1): 0% and 2%
- Population Membrane Permeable-Phenotype (%) (U2OS [4]; 24 h, replicate 1): 24% and 13%
- Population Mitochondria Different-Phenotype (%) (U2OS [4]; 24 h, replicate 1): 10% and 11%
- Population Mitotic Cells (%) (U2OS [4]; 24 h, replicate 1): 93% and 66%
- Population Normal (%) (U2OS [4]; 24 h, replicate 1): 99% and 97%
- Population Pyknosed Nuclei (%) (U2OS [4]; 24 h, replicate 1): 6% and 4%
- Population Tubulin-Different-Phenotype (%) (U2OS [4]; 24 h, replicate 1): 22% and 28%
- Total Cell Count (U2OS [4]; 24 h, replicate 1): 230 and 188
- Population Apoptotic (%) (U2OS [4]; 24 h, replicate 2): 35% and 66%
- Population Fragmented Nuclei (%) (U2OS [4]; 24 h, replicate 2): 9% and 3%
- Population Healthy Nuclei (%) (U2OS [4]; 24 h, replicate 2): 77% and 94%
- Population Hoechst High Intensity Objects (%) (U2OS [4]; 24 h, replicate 2): 6% and 11%
- Population Membrane Permeable-Phenotype (%) (U2OS [4]; 24 h, replicate 2): 14% and 11%
- Population Mitochondria Different-Phenotype (%) (U2OS [4]; 24 h, replicate 2): 19% and 18%
- Population Mitotic Cells (%) (U2OS [4]; 24 h, replicate 2): 64% and 33%
- Population Normal (%) (U2OS [4]; 24 h, replicate 2): 93% and 88%
- Population Tubulin-Different-Phenotype (%) (U2OS [4]; 24 h, replicate 2): 13% and 11%
- Total Cell Count (U2OS [4]; 24 h, replicate 2): 114 and 147
- Growth Rate (U2OS [5]; [7]): 1
- Growth Rate (U2OS [5]; [12]): 0
- Growth Rate (U2OS [5]; [8]): 0
- Growth Rate (U2OS [5]; [9]): 1
- Growth Rate (U2OS [5]; [10]): 1
- Growth Rate (U2OS [5]; [11]): 1
- Population Apoptotic (%) (HEK-293T [6]; 12 h, replicate 1): 15% and 30%
- Population Fragmented Nuclei (%) (HEK-293T [6]; 12 h, replicate 1): 18% and 22%
- Population Healthy Nuclei (%) (HEK-293T [6]; 12 h, replicate 1): 55% and 56%
- Population Hoechst High Intensity Objects (%) (HEK-293T [6]; 12 h, replicate 1): 16% and 23%
- Population Mitochondria Different-Phenotype (%) (HEK-293T [6]; 12 h, replicate 1): 8% and 7%
- Population Mitotic Cells (%) (HEK-293T [6]; 12 h, replicate 1): 84% and 69%
- Population Normal (%) (HEK-293T [6]; 12 h, replicate 1): 83% and 76%
- Population Pyknosed Nuclei (%) (HEK-293T [6]; 12 h, replicate 1): 26% and 20%
- Total Cell Count (HEK-293T [6]; 12 h, replicate 1): 630 and 586
- Population Apoptotic (%) (HEK-293T [6]; 12 h, replicate 2): 6% and 12%
- Population Fragmented Nuclei (%) (HEK-293T [6]; 12 h, replicate 2): 5% and 8%
- Population Healthy Nuclei (%) (HEK-293T [6]; 12 h, replicate 2): 85% and 87%
- Population Hoechst High Intensity Objects (%) (HEK-293T [6]; 12 h, replicate 2): 2%
- Population Mitochondria Different-Phenotype (%) (HEK-293T [6]; 12 h, replicate 2): 20% and 9%
- Population Mitotic Cells (%) (HEK-293T [6]; 12 h, replicate 2): 93% and 87%
- Population Normal (%) (HEK-293T [6]; 12 h, replicate 2): 97%
- Population Pyknosed Nuclei (%) (HEK-293T [6]; 12 h, replicate 2): 8% and 4%
- Total Cell Count (HEK-293T [6]; 12 h, replicate 2): 1495 and 1775
- Population Apoptotic (%) (HEK-293T [6]; 24 h, replicate 1): 21% and 25%
- Population Fragmented Nuclei (%) (HEK-293T [6]; 24 h, replicate 1): 18%
- Population Healthy Nuclei (%) (HEK-293T [6]; 24 h, replicate 1): 62% and 73%
- Population Hoechst High Intensity Objects (%) (HEK-293T [6]; 24 h, replicate 1): 11% and 16%
- Population Membrane Permeable-Phenotype (%) (HEK-293T [6]; 24 h, replicate 1): 14% and 9%
- Population Mitochondria Different-Phenotype (%) (HEK-293T [6]; 24 h, replicate 1): 15% and 6%
- Population Mitotic Cells (%) (HEK-293T [6]; 24 h, replicate 1): 78% and 74%
- Population Normal (%) (HEK-293T [6]; 24 h, replicate 1): 88% and 83%
- Population Pyknosed Nuclei (%) (HEK-293T [6]; 24 h, replicate 1): 18% and 8%
- Population Tubulin-Different-Phenotype (%) (HEK-293T [6]; 24 h, replicate 1): 74%
- Total Cell Count (HEK-293T [6]; 24 h, replicate 1): 539 and 610
- Population Apoptotic (%) (HEK-293T [6]; 24 h, replicate 2): 10% and 4%
- Population Fragmented Nuclei (%) (HEK-293T [6]; 24 h, replicate 2): 14% and 24%
- Population Healthy Nuclei (%) (HEK-293T [6]; 24 h, replicate 2): 81% and 72%
- Population Hoechst High Intensity Objects (%) (HEK-293T [6]; 24 h, replicate 2): 5% and 3%
- Population Membrane Permeable-Phenotype (%) (HEK-293T [6]; 24 h, replicate 2): 16% and 10%
- Population Mitotic Cells (%) (HEK-293T [6]; 24 h, replicate 2): 89% and 95%
- Population Normal (%) (HEK-293T [6]; 24 h, replicate 2): 94% and 96%
- Population Pyknosed Nuclei (%) (HEK-293T [6]; 24 h, replicate 2): 4% and 2%
- Total Cell Count (HEK-293T [6]; 24 h, replicate 2): 1741 and 2832
